High-throughput results: PubChem, several laboratories
Rows were chosen to be rich in hits. Some 1.5% of all compounds tested hit in one or more screens of this group.
RanGTP-Impb inh: inhibitors of RanGTP-importin-beta interaction, primary screen, biochemical, FRET, CFP-Ran, YFP-importin-beta, homogeneous; cell-free CFP-Ran/YFP-importin-beta FRET ratio; actives 1.1% (n = 300,000); inhibition, % (test concentration not listed);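 active = more than half of the replicate wells show a fall in the fluorescence ratio signal beyond about 16%, limit read from the data, passing the limit was not always enough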;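 note: 0% = DMSO wells and 100% = Ran loaded with GDP instead of GTP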
Hck Nef HTS: human Hck-Nef kinase inhibition; inhibition, % at 20 µM; actives 0.68% (n = 220,000); Recombinant Hck-YEEI plus Nef, Z-Lyte FRET kinase assay; P08631;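 active = Hck-Nef kinase inhibition above about 50%, limit read from the data; inactive = inhibition below that limit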;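 note: 0% = DMSO with Hck plus Nef and 100% = Hck alone without Nef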
Runt-CBFb FRET: Runt domain-CBFb interaction inhibition | Cerulean-Runt/Venus-CBFb FRET ratio 530/480, 1 h | inhibition, % at 20 µM | AID 1496 | actives 0.46% (n = 220,000) | Q01196+Q13951;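 active = inhibition over about 50% at 20 µM in the single-dose screen, limit read from the data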;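 note: 0% = DMSO wells and 100% = excess unlabeled CBFb competitor control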
Target sequence (Q01196 whole entry, looked up, the tested form may be a part): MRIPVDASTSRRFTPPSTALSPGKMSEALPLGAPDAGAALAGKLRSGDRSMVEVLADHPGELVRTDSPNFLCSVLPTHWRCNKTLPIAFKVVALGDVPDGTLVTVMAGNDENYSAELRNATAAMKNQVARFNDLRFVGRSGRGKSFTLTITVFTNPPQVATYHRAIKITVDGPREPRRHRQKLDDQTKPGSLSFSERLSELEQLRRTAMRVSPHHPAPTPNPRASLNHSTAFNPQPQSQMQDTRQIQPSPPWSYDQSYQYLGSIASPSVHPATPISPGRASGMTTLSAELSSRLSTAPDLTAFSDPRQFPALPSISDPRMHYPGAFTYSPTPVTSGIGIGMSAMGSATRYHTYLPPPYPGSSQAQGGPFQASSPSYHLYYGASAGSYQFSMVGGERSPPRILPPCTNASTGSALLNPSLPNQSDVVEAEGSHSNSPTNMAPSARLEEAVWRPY
Target sequence (Q13951 whole entry, looked up, the tested form may be a part): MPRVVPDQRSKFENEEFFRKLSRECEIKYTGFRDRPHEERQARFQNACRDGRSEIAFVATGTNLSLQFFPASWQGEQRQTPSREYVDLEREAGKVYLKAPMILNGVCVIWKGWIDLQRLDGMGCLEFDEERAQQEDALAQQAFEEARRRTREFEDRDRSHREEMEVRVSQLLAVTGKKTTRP
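test system = Cerulean-Runt domain fusion protein, energy donor | probe or stimulus = Venus-CBFb binding partner, 100 nM | incubation = two 1 h room-temperature incubations shielded from light | detection = fluorescence energy transfer, 422 nm excitation, 530/480 nm emission | measure = loss of energy transfer signal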
CaV13 FRET inh: Disruptors of the CACNA1D IQ motif to Ca2+-dependent inactivation inhibitor domain association, primary screening, Förster resonance energy transfer in intact living …; inhibition, % at 12.3 µM; HEK cells, CFP/YFP FRET ICDI-IQ, plate reader, 10 min; percent FRET-ratio fall versus neutral wells; actives 0.098% (n = 340,000); AID 743397;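 active = mean replicate inhibition of at least 30% and at least 1% of replicates passing that level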;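 note: 0% = median of the neutral control wells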
Runt-SMMHC FRET: blocks binding of human RUNX1 Runt domain to CBFb-SMMHC; Q01196+Q13951; Cerulean-Runt/Venus-CBFb-SMMHC FRET ratio 530/480, 1 h; inhibition, % at 20 µM; actives 0.74% (n = 220,000);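 active = mean inhibition across duplicate retests at 20 µM reaching about 50%, limit read from the data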;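 note: 0% = DMSO wells and 100% = wells with excess untagged CBFb-SMMHC; inhibitors lower the FRET ratio by blocking Runt binding to CBFb-SMMHC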
RUNX1 CBFb TR: disrupts human RUNX1 Runt domain binding to CBFb; shares compounds with Runt-CBFb FRET; TR-FRET RUNX1 Runt domain-CBFb binding; inhibition, % at 20 µM; actives 20% (n = 480); AID 1502; in the data active = inhibition above about 40%
Active calls of the source: *; / = not tested or not shown.

SMILES	RanGTP-Impb inh	Hck Nef HTS	Runt-CBFb FRET	CaV13 FRET inh	Runt-SMMHC FRET	others
NC(=O)c1ccccc1N/C=C/C(=O)c1ccc(F)cc1	-13	6	2	-3	1
Cc1c2ccncc2cc2c1[nH]c1ccccc12	/	/	/	-13	/
Cc1ccc(C(=O)c2sc3nsc(C)c3c2N)cc1	12	0	50*	-5	28	RUNX1 CBFb TR=44*
COc1cccc(CN2CC(C(=O)NC3CCC3)CCC2=O)c1 (centres undefined)	-1	/	/	-10	/
CSc1ccccc1OCc1cc(C(=O)NCCN2CCCc3ccccc32)no1	2	/	/	-7	/
Cc1[nH]c2ccccc2c1CCO	6	-1	43	/	-2
CC1=C(C(=O)Nc2cc(C)ccn2)C(c2ccc(C)cc2)C2=C(CCCC2=O)N1 (centres undefined)	-4	36	18	/	51*
COC(=O)c1c(Cl)c2n3ccccc3c(C)c(-c3ccccc3)c-2c1C(=O)OC	19*	2	1	-5	-7
CCn1c(C)c(C(C)=O)c(N2CCN(c3ccccn3)CC2)nc1=S	45*	-8	52*	-8	100*	RUNX1 CBFb TR=-4
O=C(O)c1cccc(-n2cccc2/C=C2\NC(=O)N(Cc3ccc(F)cc3)C2=O)c1	2	11	22	-4	15
NS(=O)(=O)c1ccc(N/C=C\C(=O)c2ccc3ccccc3c2)cc1	-3	8	50*	-2	-62	RUNX1 CBFb TR=44*
O=C(COc1ccc2c(c1)oc(=O)c1ccccc12)NCCCN1CCOCC1	2	/	/	-14	/
O=C1C(Cl)=C(Nc2ccc3cn[nH]c3c2)C(=O)c2ccccc21	4	-43	51*	-2	32	RUNX1 CBFb TR=-19
Cc1cccc(CCN2CCN=C2Nc2ccccc2)c1	/	/	/	-5	/
CC(=O)c1cc2c(cc1NS(=O)(=O)c1ccccc1C)OCO2	13	15	6	-5	3
CCOC(=O)C1=C(C)N(c2ccc(C)cc2)C(=O)/C1=C\c1ccc(O)c(OC)c1	7	-36	57*	-5	-13	RUNX1 CBFb TR=25
CCOc1ccc(C(=O)CCC(=O)N(CC)CC(=O)Nc2c(F)cccc2F)cc1	2	/	/	-5	/
O=C(O)C1OC(Oc2cc3oc(-c4ccccc4)cc(=O)c3c(O)c2O)C(O)C(O)C1O (centres undefined)	1	20	56*	2	37	RUNX1 CBFb TR=9
Cc1ccc(CNc2ncnc3cc(Cl)ccc23)o1	4	-14	2	0	-3
COc1ccc2oc(C(=O)N3CCN(S(=O)(=O)c4c(C)c(C)cc(C)c4C)CC3)c(C)c2c1	/	/	/	-6	/
CCOC(=O)c1cc(CC)sc1NC(=O)CSc1nc2ccccc2c(=O)n1Cc1ccco1	-2	6	-1	-2	-1
Cc1cccn2c(=O)c3cc(C(=O)NC4CCCCC4)c(=N)n(Cc4ccc(F)cc4)c3nc12	-2	/	/	1	/
Cc1[nH]c2ccccc2c1SCC(=O)O	-4	-7	70*	/	-9	RUNX1 CBFb TR=-28
N#C/C(=C\c1c(N2CCN(c3ccccc3)CC2)nc2ccccn2c1=O)S(=O)(=O)c1ccccc1	-3	/	/	-2	/
CS(=O)(=O)C1=NSC2=NC(=O)/C(=C\c3ccc(-c4ccccc4)o3)C(=N)N21	/	-1	39	/	82
SMILES	RanGTP-Impb inh	Hck Nef HTS	Runt-CBFb FRET	CaV13 FRET inh	Runt-SMMHC FRET	others
O=C(NNC1CC(=O)N(c2ccccc2)C1=O)c1ccc(COc2ccccc2Cl)o1 (centres undefined)	/	-1	-4	-18	3
C/C(=N/NC(=O)c1cc(O)c(O)c(O)c1)c1ccc([N+](=O)[O-])cc1	9	23	54*	-4	50	RUNX1 CBFb TR=67*
CC(C)N1CCc2c(sc(N)c2C#N)C1	68*	/	59*	-5	142*	RUNX1 CBFb TR=-3
COc1cccc(C2C(C#N)=C(N)Oc3cc(C)oc(=O)c32)c1OC (centres undefined)	-1	-3	-2	-4	-2
COC(=O)C1=CNC=C(C(=O)OC)C1c1cccc2ccccc12	0	/	/	-19	/
CCn1ncc(CN2CCC(Oc3cc(C(=O)NC4CC4)ccc3OC)CC2)c1C	0	/	/	-6	/
CCOC(=O)c1cc2c(=O)n3ccccc3nc2n(Cc2ccco2)c1=NC(=O)c1cccc(OC)c1	33*	30	99*	-3	86*	RUNX1 CBFb TR=55*
Cc1c(OCC(=O)OC(C)(C)C)ccc2c3c(c(=O)oc12)CCC3	5	0	-7	-2	1
CCN(CC)CCN(C(=O)c1ccc(Br)s1)c1nc2cc3c(cc2s1)OCCO3	4	-25	0	-17	-3
O=c1oc2c(-c3cccc(F)c3)cc(O)cc2s1	-1	28	58*	-3	9	RUNX1 CBFb TR=23
CCOC(=O)c1c(/N=C/N(C)C)sc(/C=N/Nc2ccccc2)c1-c1ccc(Cl)cc1	-39	6	58*	-4	119*	RUNX1 CBFb TR=-12
COC(=O)c1cc(=O)nc2sc(-c3ccc(F)cc3)nn12	0	-1	52*	/	5	RUNX1 CBFb TR=22
CCCCC(=O)N(C)c1c(CC)nc2c(OCCOc3ccc(F)cc3)cccn12	/	/	/	-5	/
Cc1onc(-c2ccc(Cl)cc2Cl)c1C(=O)/C=C/N(C)C	-1	22	0	-21	-1
CCOC(=O)CCc1c(C)c2ccc(OCC(=O)N(CC)CC)c(C)c2oc1=O	-3	-3	1	-6	-1
N=c1c(S(=O)(=O)c2ccc(Br)cc2)cc2c(=O)n3ccccc3nc2n1CCN1CCOCC1	/	/	/	-3	/
